# Source: PubChem
# An excerpt weighted towards active compounds, which were near 9.6% of everything screened.
# bCat KO growth: beta-catenin-lacking colon tumor cell growth suppression; HCT116 beta-catenin knockout viability, CellTiter-Glo, 60 h; stronger effect = lower value; viability, % at 10 µM; 140,000 tested, 1.5% active; AID 818;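 active = viability at or under a set limit, the compound median less 4 SD, cut at about 6% in these data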;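 note: 0% = Hyamine 1622 control at 20 µM and 100% = untreated cell control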
# L major viab: Leishmania major promastigote growth inhibition; inhibition, % at 10 µM; Leishmania major promastigotes, resazurin fluorescence viability; 200,000 tested, 9% active; AID 1063; in the data active = inhibition above about 50%;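 note: promastigotes grown with compound for 44 hours at 28 °C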
# PMI act satM6P: PMI (human) activation, high substrate | P34949 | coupled PMI enzyme assay, resazurin fluorescence, 20 min; stronger effect = higher value; 1 = untreated enzyme, 0 = substrate-free blank | activation factor at 20 µM | 190,000 tested, 0.34% active | AID 1216;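 active = activation factor of 2 or more at 20 µM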
# Target sequence (P34949 whole entry, looked up): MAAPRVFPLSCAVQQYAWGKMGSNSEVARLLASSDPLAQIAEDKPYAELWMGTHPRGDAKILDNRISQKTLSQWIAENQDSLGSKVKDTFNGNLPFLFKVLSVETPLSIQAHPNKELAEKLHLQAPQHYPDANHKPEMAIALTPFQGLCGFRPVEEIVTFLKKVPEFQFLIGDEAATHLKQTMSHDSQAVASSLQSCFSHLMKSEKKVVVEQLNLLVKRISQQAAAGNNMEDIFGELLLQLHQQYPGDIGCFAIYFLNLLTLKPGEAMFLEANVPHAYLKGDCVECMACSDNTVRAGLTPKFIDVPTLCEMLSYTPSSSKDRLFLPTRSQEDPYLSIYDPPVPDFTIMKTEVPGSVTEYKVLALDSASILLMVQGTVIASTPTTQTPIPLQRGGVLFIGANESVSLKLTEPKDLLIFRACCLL
#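 Test system – human PMI in coupled enzyme assay · Timing – 20 min incubation at room temperature · Detection – Diaphorase-driven resazurin-to-resorufin fluorescence, excitation 544, emission 590 nm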
# PMI activator: activators of human phosphomannose isomerase. P34949. purified human PMI, coupled resazurin fluorescence, 20 min; stronger effect = higher value; 1 = vehicle control, 0 substrate-free wells. activation factor at 20 µM. 190,000 tested, 0.005% active;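 active = activation factor of 2 or more at 20 µM, relative to plate controls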
# PTEN del growth: growth suppressors of cells with PTEN tumor suppressor deletion; AID 827; viability, % at 10 µM; HCT116 PTEN-null viability, CellTiter-Glo, 60 h; stronger effect = lower value; 140,000 tested, 1.2% active;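 active = viability at or below a set limit, 4 SD under the median of all tested compounds, cut at about 3.7% in these data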;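 note: PTEN knockout HCT116 line with beta catenin targeted HCT116 as companion control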
# Lmaj promast 1uM: blocks Leishmania major promastigote growth at 1 uM, repeat screen; AID 1258; L. major promastigote growth, resazurin fluorescence, 48 h; 1,100 tested, 13% active; shares compounds with L major viab; inhibition, % at 1 µM;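 active = inhibition above about 50% in both repeat tests, limit read from the data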
# * marks the source's active call; other numbers are inactive results; u = inconclusive; x = not tested or not shown.
SMILES,bCat KO growth,L major viab,PMI act satM6P,PMI activator,PTEN del growth,Lmaj promast 1uM
CC1(C)CC2(CC(c3cccs3)c3cc(Cl)c(O)cc3O2)NC(=S)N1 (stereo not given),29,92*,0.9,0.8,45,-10
O=C(CN1C(=O)C2C3c4ccccc4C(c4ccccc43)C2C1=O)Nc1cccc(C(=O)O)c1 (stereo not given),98,-7,1,1,100,x
COc1ccc(-n2c(CN3CCN(c4ccccn4)CC3)nc3ccc([N+](=O)[O-])cc3c2=O)c(OC)c1,x,21,0.7,0.8,x,x
CCn1c(C(=O)NCc2cccnc2)cc2sc(Cl)cc21,96,81*,0.8,0.8,100,2
CN(C)c1cc(N/N=C/c2ccc(Cl)cc2)nc(N(C)C)n1,x,78*,0.3,0.3,x,74*
CCN(CC)CCCOc1nc(C)nc2c1oc1ccccc12,92,75*,1.1,1,83,-4
COc1ccc(CNCCC(c2ccc(OC(C)C)cc2)C(C)C)cc1OC (stereo not given),1.2*,98*,1,0.9,1.3*,10
OCC1(Cc2ccccc2)CCN(C2CCN(c3ccccc3F)CC2)CC1,x,86*,1.1,1.1,x,u
CCc1ccc(OCCOCC(O)CNC2CCCC2)cc1 (stereo not given),x,60*,1,1,x,4
Cc1ccc(-c2nnc(Sc3nc4ccccc4o3)c3ccccc23)cc1,34,76*,0.9,0.8,25,9
COc1ccccc1OCCCCCNCCO,77,0,0.9,1,87,x
Cc1cccc(OCC(=O)Nc2ccc(C(=O)c3ccc(C(=O)O)cc3)cc2)c1,x,-7,1,1,x,x
Cc1cccc(NC(=O)c2cc(NC(=O)C3CCCCC3C(=O)O)ccc2N2CCCCC2)c1 (stereo not given),94,-2,1,0.9,98,x
Cc1c(NC(=S)NC(=O)c2sc3ccccc3c2Cl)cccc1C(=O)O,x,-4,1,1,x,x
CCCCN(CCCNC(=O)c1ccc2nc(N3CCOCC3)sc2c1)Cc1ccccc1,72,36,1,1,71,x
Cc1ccc([N+](=O)[O-])cc1-c1ccc(/C=N/NC(=O)c2cc3c(ccc4ccccc43)o2)o1,87,100*,0.9,0.9,79,15
O=C(NCc1cc(C(F)(F)F)cc(C(F)(F)F)c1)C1CC(c2ccccc2[N+](=O)[O-])=NO1 (stereo not given),86,88*,0.9,0.9,79,x
O=C1c2[nH]nc(-c3ccccc3O)c2C(c2ccc(F)cc2)N1CC1CCCO1 (stereo not given),89,44,1,0.9,81,x
CCN(CC)c1ccc(NC(=O)CN2CCN(S(=O)(=O)c3cc(Cl)ccc3OC)CC2)cc1,65,54*,1,1,66,66*
COc1ccc(NC(=O)Nc2cccc([N+](=O)[O-])c2)cc1Cl,5.0*,98*,0.9,0.9,4,-3
CC1=C/C(=N\Nc2ccccc2[N+](=O)[O-])CC(C)(C)C1,83,40,0.9,1,81,x
COC(=O)c1cc(OC)c(OC)cc1NC(=O)CSc1ccccc1,86,1,1,0.9,91,x
Cc1ccc(S(=O)(=O)NC(=O)c2ccc(-c3ccc(C)c4ccccc34)o2)cc1,88,-3,0.7,1,89,x
CCN(CC)C(=O)CSc1ncnc2sc(C)c(C)c12,x,4,1.2,1,x,x
O=C(N/N=C/c1cccc([N+](=O)[O-])c1)c1cc2c(ccc3ccccc32)o1,34,-5,1.1,1,14,x
SMILES,bCat KO growth,L major viab,PMI act satM6P,PMI activator,PTEN del growth,Lmaj promast 1uM
COc1ccc(OCC2CCCN(Cc3nc(CC4CC4)no3)C2)cc1 (stereo not given),x,-3,0.9,0.9,x,x
CN(C)S(=O)(=O)c1cccn1-c1ncc(C(F)(F)F)cc1Cl,100,100*,1,1,98,29
CCCCCCCCCCCCCCCC(=O)OC[C@H](COP(=O)([O-])OCC[N+](C)(C)C)OC(=O)CCCCCCCCCCCCCCC,86,-7,1.1,1.1,100,x
CCN(CC)CCNC(=O)c1[nH]c2ccc(OCc3ccccc3)cc2c1C,x,100*,1,1,x,-17
COCCNC(=O)c1onc(CSc2ccccc2)c1C(=O)O,95,-7,1,1,104,x
O=C1C=C(NCCOC23CC4CC(CC(C4)C2)C3)C2(CCCCC2)O1,x,86*,1,1,x,20
CCCCS(=O)(=O)/C=C\C=C/S(=O)(=O)CCCC,1.7*,101*,1.7,1.4,2.0*,94*
CCOC(=O)c1ccc2c(c1)N(CC#N)C(=O)C(C)(C)O2,x,1,0.9,0.8,x,x
O=C1CCCc2c1[nH]c1ccccc21,90,3,0.9,0.9,93,x
